Assay outcomes: PubChem BioAssay, several laboratories
A selection: hits, their analogues and other compounds. The true share with any hit is near 7.1%.
HUVEC inhibit: inhibitors of HUVEC proliferation, primary screen, cell-based, 384-well; viability, % at 10 µM (by protocol); CellTiter-Glo luminescence, 72 h; stronger effect = lower value; AID 648, 2007; hit rate 1.1% among 86,000;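 active means viability at or below 30%; inactive means viability above 30%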;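 further: 100% = median luminescence of DMSO-only cell control wells on each plate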
Fibroblast inh: antiproliferative effect on LL 47 fibroblasts – human, LL 47 cells, CellTiter-Glo luminescence, primary screen | LL 47 human lung fibroblast viability, ATP luminescence; stronger effect = lower value | viability, % at 10 µM | hit rate 1.1% among 85,000;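 active means viability at or below 50% in the single dose screen; inactive means viability above 50%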;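 further: compound exposure lasted 72 h before the ATP readout; 100% = median luminescence of untreated cell-only wells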
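test system = LL 47 human lung fibroblasts | amount = 1,150 fibroblasts seeded per well | medium = 15% FBS in IMEM | times = overnight cell rest, 72 h compound treatment at 37 °C | measured by = CellTiter-Glo luminescence measuring cellular ATP | read-out = viability percentage against median untreated-cell control | benchmarks = cell-only wells, no compound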
Cav32 inh: Cav3.2 calcium influx blockers – cell-based, Fluo-4 calcium fluorescence, FDSS, MLSMR library, primary screen; B-score at 10 µM; Cav3.2-expressing cells; stronger effect = lower value; Voltage-dependent T-type calcium channel subunit alpha-1H (Homo sapiens), O95180; hit rate 4% among 100,000; AID 449739, 2010;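 active means single-dose well whose peak fluorescence ratio is a statistical outlier from its plate by either plate-standardised score or position-corrected B-score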
Target sequence (O95180 whole entry, looked up): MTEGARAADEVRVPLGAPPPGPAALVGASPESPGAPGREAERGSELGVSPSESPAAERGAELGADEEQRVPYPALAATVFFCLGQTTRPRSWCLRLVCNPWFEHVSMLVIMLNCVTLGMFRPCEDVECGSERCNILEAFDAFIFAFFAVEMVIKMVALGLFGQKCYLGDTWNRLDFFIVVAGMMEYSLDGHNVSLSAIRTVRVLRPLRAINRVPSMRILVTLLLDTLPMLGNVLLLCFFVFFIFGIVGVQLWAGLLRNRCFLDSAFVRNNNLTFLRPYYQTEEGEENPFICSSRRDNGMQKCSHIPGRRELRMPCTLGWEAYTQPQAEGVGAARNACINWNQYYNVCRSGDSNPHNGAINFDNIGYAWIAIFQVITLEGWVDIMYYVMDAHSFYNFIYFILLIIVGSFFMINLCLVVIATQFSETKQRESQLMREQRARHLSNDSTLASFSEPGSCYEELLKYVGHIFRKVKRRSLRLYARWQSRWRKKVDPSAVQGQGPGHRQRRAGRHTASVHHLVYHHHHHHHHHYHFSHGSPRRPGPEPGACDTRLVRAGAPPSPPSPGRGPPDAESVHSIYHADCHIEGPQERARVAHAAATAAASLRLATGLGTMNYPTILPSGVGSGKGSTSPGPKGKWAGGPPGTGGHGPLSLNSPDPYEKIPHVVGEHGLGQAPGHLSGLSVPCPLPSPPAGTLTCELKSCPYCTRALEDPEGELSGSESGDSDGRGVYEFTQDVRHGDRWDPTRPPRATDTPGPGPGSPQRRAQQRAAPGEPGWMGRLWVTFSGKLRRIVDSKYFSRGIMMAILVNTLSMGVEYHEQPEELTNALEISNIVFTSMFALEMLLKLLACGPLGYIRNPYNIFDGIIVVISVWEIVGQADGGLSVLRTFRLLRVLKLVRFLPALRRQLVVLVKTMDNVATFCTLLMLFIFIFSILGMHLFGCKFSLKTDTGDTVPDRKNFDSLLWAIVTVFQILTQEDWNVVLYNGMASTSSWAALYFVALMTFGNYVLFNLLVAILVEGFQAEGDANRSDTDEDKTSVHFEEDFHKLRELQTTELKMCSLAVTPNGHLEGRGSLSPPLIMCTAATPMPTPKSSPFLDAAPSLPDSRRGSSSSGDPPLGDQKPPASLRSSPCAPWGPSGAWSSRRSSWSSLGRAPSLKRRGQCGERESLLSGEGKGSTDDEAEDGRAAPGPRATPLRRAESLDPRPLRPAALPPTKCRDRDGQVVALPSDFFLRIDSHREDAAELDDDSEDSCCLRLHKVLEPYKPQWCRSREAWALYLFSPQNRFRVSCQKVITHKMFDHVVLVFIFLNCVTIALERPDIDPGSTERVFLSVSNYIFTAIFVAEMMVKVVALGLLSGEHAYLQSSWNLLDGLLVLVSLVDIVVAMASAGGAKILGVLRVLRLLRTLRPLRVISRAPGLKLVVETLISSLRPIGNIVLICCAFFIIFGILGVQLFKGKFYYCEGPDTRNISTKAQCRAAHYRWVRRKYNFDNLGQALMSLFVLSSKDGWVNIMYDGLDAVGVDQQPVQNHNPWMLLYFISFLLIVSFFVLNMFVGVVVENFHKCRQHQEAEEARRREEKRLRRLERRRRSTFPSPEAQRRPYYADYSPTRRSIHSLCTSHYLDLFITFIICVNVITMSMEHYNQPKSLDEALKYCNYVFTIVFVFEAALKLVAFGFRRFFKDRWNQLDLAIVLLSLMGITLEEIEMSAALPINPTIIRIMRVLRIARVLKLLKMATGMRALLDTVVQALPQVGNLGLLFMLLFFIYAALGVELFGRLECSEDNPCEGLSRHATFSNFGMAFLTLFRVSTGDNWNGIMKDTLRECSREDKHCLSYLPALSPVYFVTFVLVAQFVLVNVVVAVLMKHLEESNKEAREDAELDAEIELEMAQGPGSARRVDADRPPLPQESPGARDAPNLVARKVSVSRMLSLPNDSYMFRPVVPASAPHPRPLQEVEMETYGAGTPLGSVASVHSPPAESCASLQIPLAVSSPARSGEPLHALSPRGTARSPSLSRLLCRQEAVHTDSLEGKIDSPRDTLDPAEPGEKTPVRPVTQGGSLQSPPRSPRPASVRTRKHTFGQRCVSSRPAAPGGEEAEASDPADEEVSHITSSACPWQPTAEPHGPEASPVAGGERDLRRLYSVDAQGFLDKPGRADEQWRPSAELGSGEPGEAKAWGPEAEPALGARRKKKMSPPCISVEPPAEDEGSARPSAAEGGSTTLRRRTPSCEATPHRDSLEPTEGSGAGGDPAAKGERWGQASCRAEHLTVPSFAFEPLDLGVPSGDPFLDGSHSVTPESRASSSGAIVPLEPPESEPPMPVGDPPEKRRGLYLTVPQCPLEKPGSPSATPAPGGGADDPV
HCT116 bCat-KO: primary screen for growth suppressors in beta-catenin knockout HCT116 cells (colon tumor, human); HCT116 beta-catenin knockout viability, CellTiter-Glo, 60 h; stronger effect = lower value; viability, % at 10 µM; hit rate 1.5% among 140,000; AID 818, 2007;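 active means viability at or under a set limit, the compound median less 4 SD, cut at about 6% in these data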;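 further: 0% = Hyamine 1622 control at 20 µM and 100% = untreated cell control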
H69AR growth 86K: proliferation blockers of H69AR lung cancer cells, primary screen, cell-based, human, 86K library; H69AR lung tumor viability, ATP luminescence, 72 h; stronger effect = lower value; viability, % at 10 µM; hit rate 6% among 85,000;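 active means viability at or below 40%; inactive means viability above 40%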;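 further: multidrug resistant small cell line overexpressing MRP-1 efflux transporter; 100% = mean luminescence of untreated control wells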
PTEN del growth: growth suppression of PTEN-null HCT116, primary screen, cell-based, CellTiter-Glo; HCT116 PTEN-null viability, 60 h; stronger effect = lower value; viability, % at 10 µM; hit rate 1.2% among 140,000; AID 827, 2007;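 active means viability at or below a set limit, 4 SD under the median of all tested compounds, cut at about 3.7% in these data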;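 further: PTEN knockout HCT116 line with beta catenin targeted HCT116 as companion control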
* = called active by the depositor; . = no result given.

SMILES	HUVEC inhibit	Fibroblast inh	Cav32 inh	HCT116 bCat-KO	H69AR growth 86K	PTEN del growth
COC(=O)COc1ccc(S(=O)(=O)Nc2ccc3c(c2)OCO3)cc1	64.8	76.4	0.102	93.4	85.1	99.2
Cc1ccc(-c2cc(-c3ccc4c(c3)OCO4)c(C#N)c(N)n2)o1	70.8	85.2	-0.883	48.8	18.7*	56.1
O=C(/C=C/c1ccccc1)NCCC1=CCCCC1	.	.	.	83.4	.	81.3
NS(=O)(=O)c1cnccc1Nc1ccc(Cl)c(Cl)c1	.	.	.	81.5	.	85.6
Cc1cc(N2CCN(C(=O)c3ccco3)CC2)n2ncc(-c3ccccc3)c2n1	84.0	94.2	2.61	55.2	27.3*	41.8
C=CCn1c(O)c(N=NC(=S)Nc2cccc(OC)c2)c2ccccc21	.	.	.	11.8	.	11.8
CC(C)N(Cc1nc(-c2ccccc2)no1)C(=O)c1ccc(Cl)cc1	109.5	92.2	-3.89	31.8	87.8	42.6
Cc1ccc(C(=O)NC(=S)NNC(=O)c2ccccc2[N+](=O)[O-])cc1	67.2	77.9	-7.98*	79.4	69.7	79.6
COC(=O)CCn1nnc(-c2ccc(C(C)C)cc2)n1	95.7	98.6	-5.43*	105.0	105.3	109.9
O=C1C=C(c2cccc(O)c2)CCC1	.	.	1.13	.	.	.
CCOC(=O)c1oc2ccc(Br)cc2c1NC(=O)CN1CCN(C)CC1	68.8	81.1	1.87	4.4*	51.1	4.8
O=C1C=C(c2ccc3c(c2)OCO3)CCC1	.	.	1.74	.	.	.
O=C(CSc1nc(O)c(Cc2ccccc2)c(=O)n1-c1ccccc1)N1CCOCC1	95.6	94.8	0.677	94.1	102.5	98.6
CCCCn1nc(NC(=O)c2cccs2)c2cc3ccccc3nc21	73.4	105.2	-4*	68.8	61.5	72.3
Cc1cccc(NC(=O)c2cc(S(=O)(=O)c3ccccc3)ccc2Cl)c1	.	.	-5.56*	65.1	.	69.2
Cc1nc2ccccn2c(=O)c1CCN1CCC(C(=O)c2ccc(F)cc2)CC1	87.6	90.0	0.529	80.3	89.3	81.0
COc1ccc(CNC(=O)C(c2ccco2)N(C(=O)CNS(=O)(=O)c2ccccc2)c2ccccc2C)cc1 (centres undefined)	.	.	.	81.9	.	68.6
O=C(O)c1ccc2c(c1)C(=O)N(c1ccc(Cl)cn1)C2=O	92.0	101.5	0.0116	92.8	81.5	107.2
COc1ccccc1CC(=O)N1CCN(c2cccc(C(F)(F)F)c2)CC1	92.8	.	-4.78*	43.5	83.1	56.2
Nc1ccc(N2CCCCC2)cc1N1CCCCC1	.	.	.	3.2*	.	2.5*
COc1ccc(-n2c(Cc3ccccc3)nnc2SCC(=O)N2CCCc3ccccc32)cc1	92.1	114.3	-8.49*	72.5	90.6	82.5
O=C1C2=C(Nc3ccccc3SC2c2ccco2)c2ccccc21 (centres undefined)	72.2	90.3	-5.14*	71.2	51.8	70.4
CC(OC(=O)c1snc(C(=O)NC2CCCCC2)c1N)C(=O)NC1CCCCC1 (centres undefined)	77.8	70.9	-0.7	88.1	22.6*	82.0
Cc1cc(C(=O)CN2C(=O)NC(C)(c3cccc(Br)c3)C2=O)c(C)n1Cc1ccco1 (centres undefined)	79.3	86.7	.	1.8*	87.1	3.4*
Cc1ccc(NS(=O)(=O)c2cc(C(=O)NCCSC3CCCCC3)ccc2C)cc1	.	.	-4.46*	65.1	.	65.2
SMILES	HUVEC inhibit	Fibroblast inh	Cav32 inh	HCT116 bCat-KO	H69AR growth 86K	PTEN del growth
CCCN1C=CC(=C/C=C(\C#N)C(=O)OCC)C=C1	98.9	104.9	-3.02	91.7	79.1	98.5
Fc1cccc2sc(Nc3nc4cc5c(cc4s3)OCCO5)nc12	.	.	.	71.1	.	84.3
CC(C)c1onc(C(=O)NCc2ccccc2)c1[N+](=O)[O-]	.	.	.	96.9	.	87.2
O=C(CSc1nc(O)c(C2CCCCC2)c(=O)[nH]1)Nc1ccc(Cl)cc1	.	.	-7.81*	87.2	.	83.4
COc1ccc(Cl)cc1NC(=O)CN(C1CCCCC1)S(C)(=O)=O	91.1	94.7	-4.31*	88.4	59.4	80.2
CC(=O)Oc1ccc(N2C(=O)C3C4C=CC(CO)(O4)C3C2=O)cc1 (centres undefined)	93.5	98.8	0.0133	92.4	88.6	90.4
COc1ccccc1N1CCN(C(=O)Nc2cccc(Cl)c2)CC1	96.0	104.1	-1.28	88.7	94.2	.
CCOc1cc(C(=S)N2CCCCC2)ccc1OCC(=O)NCc1ccccc1	104.9	97.5	-0.228	92.7	22.7*	98.5
CC(C)c1ccc(C(=O)NCCCN2CCN(CCCNC(=O)c3ccc(C(C)C)cc3)CC2)cc1	.	.	.	1.5*	.	2.0*
CCCc1nc2ccccc2c(C(=O)OCC(=O)Nc2ccc(S(=O)(=O)N3CCOCC3)cc2)c1CC	65.7	78.6	-0.465	35.9	5.8*	27.5
COc1cc(SC#N)ccc1N=Cc1c(C)[nH]n(-c2ccc(C)c(C)c2)c1=O	.	.	.	0.8*	.	0.3*
Cc1cc(Cl)c(OCCCCNC(C)(C)C)c(Br)c1	.	.	.	64.6	.	63.5
Cc1ccc(C)c(S(=O)(=O)Nc2ccccc2C(=O)Nc2ccccc2N2CCOCC2)c1	.	.	-4.9*	96.0	.	91.1
CCOCCCNCc1ccc(OC)c(OC)c1	107.8	96.5	1.63	99.0	87.3	90.6
Cc1ccccc1Sc1ncnc2onc(C)c12	81.1	96.5	-0.0704	82.3	43.4	82.5
COC(=O)c1ccc(C(=O)OC)c(N)c1	105.1	101.2	0.41	111.1	89.8	106.4
CC(=O)Nc1ccc2c(c1)nc(CN1CCCC1)n2C	107.5	100.2	-0.0279	93.3	91.9	100.1
CC(C)Cn1c(=O)c(C(=O)NCc2ccccn2)c(O)c2ccccc21	84.1	92.0	-4.66	49.1	28.5*	54.0
COc1ccccc1-c1nc2cc3ccccc3cc2nc1-c1ccccc1	.	.	.	71.3	.	59.2
CCCC(C(=O)NCc1ccco1)N(C(=O)CNS(=O)(=O)c1ccccc1)c1ccccc1OC (centres undefined)	81.2	96.7	-5.43*	83.5	81.3	78.5
c1cc2ccc3ccc(CN4CCOCC4)c4ccc(c1)c2c34	89.7	93.5	0.629	84.8	82.5	88.7
COC(=O)[C@@H]1C[C@@]2(O)[C@@H](O)[C@@H](O)[C@@H](O)C[C@H]2N1Cc1ccc(Cl)cc1	.	.	0.73	.	.	.
O=C(Nc1ccc(Br)cc1F)c1ccncc1	.	.	0.0206	90.4	.	87.4
CN(C)CCCN(C(=O)c1ccc2c(c1)CCCC2)c1nc2c(F)cccc2s1	.	.	.	29.3	.	15.8
